These results are taken from publication PMC7433031 (European journal of medicinal chemistry, 2020).

Structures are written as SMILES.

One test concerns MOLT-4 T-ALL cells. Kind of test: MOLT-4 cell viability assay. It counts as cell-based, human.
Test [1] deals with BCL-XL / BCL-2 ternary complexes with DT2216 and VHL. The note with it: live cells, nanoBRET assay; cited from earlier work. On the technique in general: Bioluminescence resonance energy transfer reports proximity on the nanometre scale.
For test [2], the system named is RS4;11 B-cell ALL cell line. Kind of test: RS4. The note with it: Homo sapiens, RS4-11, 48 h, read-out: IC50 48 h treatment RS4;11. In kind it is cell-based. The essentials: (§1)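 NCI-H146 small-cell lung cancer and RS4;11 B-ALL cells maintained in RPMI 1640 plus 10% FBS and 1% penicillin-streptomycin. Cells seeded at 5×10⁴ to 1×10⁵ per well and treated with test compound for 48 h. Viability measured by tetrazolium-based MTS assay, with IC50 calculated from the viability data.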

In test [3] the test system is H146 small cell lung cancer cell line. Kind of test: H146 cell viability assay. In kind it is cell-based. The note with it: Homo sapiens, NCI-H146, 48 h, read-out: IC50 48 h treatment H146. In short, it runs like this:
as §1

A further test has as its system human platelets. Kind of test: Human platelet viability assay. It counts as cell-based. The following applies: Homo sapiens, Platelet, 48 h, read-out: IC50 48 h treatment Platelets. In short, it runs like this: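 Platelets were separated from purchased platelet-rich plasma in acid citrate buffer with 1 μM PGE1 and 0.2 units/mL apyrase (final). Cells were centrifuged and adjusted to 2 × 10⁸/mL in HEPES Tyrode's buffer with 10% FBS, 1 μM PGE1 and 0.2 units/mL apyrase. They were treated for 48 h, with or without a 10 μM pomalidomide block, and read by MTS. IC50 values were curve-fitted. The ratio divides platelet IC50 by 48 h MOLT-4 MTS IC50.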

The next test concerns the target BCL-XL (Homo sapiens, UniProt Q07817). Kind of test: Western blot of BCL-XL protein levels in MOLT-4 cells. It counts as cell-based. In short, it runs like this: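 MOLT-4 cells were treated for 16 h with test compound (100 nM for VHL-based, 50 nM for CRBN-based, or a concentration series for DC50). Other runs used 100 nM over a time course, or 16 h exposure followed by washout into drug-free medium. Some cells were pretreated 2 h with 10 μM pomalidomide or 1 μM MG-132. Immunoblot bands were normalized to β-actin and expressed as % remaining versus vehicle.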

Test [4] relates to PARP and caspase-3 cleavage. Kind of test: Western blot of cleaved-PARP and cleaved-caspase-3 in MOLT-4 cells. In kind it is cell-based, human. The following applies: MOLT-4, 16 h, indicated concentrations. The essentials:
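MOLT-4 cells were exposed to a range of test compound concentrations for 16 h. Cleaved PARP and cleaved caspase-3 were detected by immunoblot. Equal protein was run on 4–20% Tris-glycine gels and transferred to PVDF. Membranes were blocked in 5% milk/TBS-Tween, given primary antibody overnight at 4 °C, then HRP secondary and ECL. β-actin served as loading control.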
A general note: A western blot detects proteins with antibodies after separation by electrophoresis.

Sequence of BCL-XL (Q07817 whole entry): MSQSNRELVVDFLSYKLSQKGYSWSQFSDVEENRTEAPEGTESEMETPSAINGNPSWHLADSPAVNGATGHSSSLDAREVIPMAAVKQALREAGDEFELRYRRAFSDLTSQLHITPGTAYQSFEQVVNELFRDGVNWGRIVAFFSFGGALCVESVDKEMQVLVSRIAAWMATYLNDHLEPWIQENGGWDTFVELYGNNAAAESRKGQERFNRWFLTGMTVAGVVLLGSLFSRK

`Cc1ncsc1-c1ccc([C@H](C)NC(=O)[C@@H]2C[C@@H](O)CN2C(=O)[C@@H](NC(=O)CCCCCC(=O)N2CCN(CC[C@H](CSc3ccccc3)Nc3ccc(S(=O)(=O)NC(=O)c4ccc(N5CCN(CC6=C(c7ccc(Cl)cc7)CCC(C)(C)C6)CC5)cc4)cc3S(=O)(=O)C(F)(F)F)CC2)C(C)(C)C)cc1` [Compound 1e, (2S,4R)-1-((S)-2-(7-(4-((R)-3-((4-(N-(4-(4-((4’-Chloro-4,4-dimethyl-3,4,5,6-tetrahydro-[1,1’-biphenyl]-2-yl)methyl)piperazin-1-yl)benzoyl)sulfamoyl)-2-((trifluoromethyl)sulfonyl)phenyl)amino)-4-(phenylthio)butyl)piperazin-1-yl)-7-oxoheptanamido)-3,3-dimethylbutanoyl)-4-hydroxy-N-((S)-1-(4-(4-methylthiazol-5-yl)phenyl)ethyl)pyrrolidine-2-carboxamide]: the “times more potent than ABT-263 in reducing MOLT-4 cell viability” value in the test with MOLT-4 T-ALL cells (MOLT-4, versus ABT-263) amounted to 3 times. Further, in test [1], the “formation of stable ternary complexes with VHL” value is on record as “BCL-XL, but not BCL-2, can form stable ternary complexes”.
For orientation: IC50 means the concentration at which inhibition is half-maximal. For the compound `CN(CCOCCOCCOCCNc1cccc2c1C(=O)N(C1CCC(=O)NC1=O)C2=O)CC[C@H](CSc1ccccc1)Nc1ccc(S(=O)(=O)NC(=O)c2ccc(N3CCN(CC4=C(c5ccc(Cl)cc5)CCC(C)(C)C4)CC3)cc2)cc1S(=O)(=O)C(F)(F)F` (stereo partly drawn) [Compound 17b, 4-(4-((4’-Chloro-4,4-dimethyl-3,4,5,6-tetrahydro-[1,1’-biphenyl]-2-yl)methyl)piperazin-1-yl)-N-((4-(((15R)-1-((2-(2,6-dioxopiperidin-3-yl)-1,3-dioxoisoindolin-4-yl)amino)-12-methyl-16-(phenylthio)-3,6,9-trioxa-12-azahexadecan-15-yl)amino)-3-((trifluoromethyl)sulfonyl)phenyl)sulfonyl)benzamide], the IC50 was 10.1 nM in the test with MOLT-4 T-ALL cells (Homo sapiens, MOLT-4, 48 h, read-out: IC50, reduction of MOLT-4 cell viability); 41.8 nM in test [2]; 25.3 nM in test [3]; 1220 nM in the test with human platelets. On BCL-XL (MOLT-4, 100 nM for 16 h then washout), the “effects on BCL-XL protein levels after drug washout” value was “long-lasting and also reversible”. Moreover, the “BCL-XL degradation after pretreatment with MG-132 or pomalidomide” value on BCL-XL (MOLT-4, 1 μM MG-132 or 10 μM pomalidomide pretreatment for 2 h) was “can be abrogated”. Further, the “BCL-XL degradation at indicated concentrations” value at BCL-XL (MOLT-4, 16 h, Western blot (Figure 5A, 5F)) is given as “dose-dependently induced BCL-XL degradation”. The “PARP and caspase-3 cleavage” value in test [4] was “dose-dependently increased”.
